Legend:
B1 bradykinin receptor [1] = biological target: T1, B1 bradykinin receptor (Homo sapiens, UniProt P46663); assay: Antagonistic activity at human bradykinin B1 receptor expressed in CHO cells assessed as effect on DAK-mediated calcium mobilization; assay type: functional, cell-based
T1 sequence (P46663 whole entry): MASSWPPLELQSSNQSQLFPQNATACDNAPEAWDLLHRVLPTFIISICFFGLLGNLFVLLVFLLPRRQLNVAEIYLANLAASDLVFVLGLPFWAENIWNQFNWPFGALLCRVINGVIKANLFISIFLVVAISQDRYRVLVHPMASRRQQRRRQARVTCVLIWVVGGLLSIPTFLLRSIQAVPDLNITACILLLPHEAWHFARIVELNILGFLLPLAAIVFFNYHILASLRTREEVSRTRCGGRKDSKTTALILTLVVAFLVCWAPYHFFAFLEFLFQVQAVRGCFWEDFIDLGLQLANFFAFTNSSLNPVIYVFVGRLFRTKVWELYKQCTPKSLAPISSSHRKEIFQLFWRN
Outline: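 B1 receptor cDNA transfected into CHO cells; antagonist potency given as IC50 ± SEM with the number of determinations (n).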

B1 bradykinin receptor [2] = biological target: T1, B1 bradykinin receptor; assay: Displacement of [3H]DAK from human bradykinin B1 receptor expressed in CHO-D cells; assay type: cell-based
[3] = AUC (0-inf) in rat at 10 mg/kg, sc; assay type: ADME, organism-based; design: time infinity, dose 10 mg/kg, route subcutaneous; settings: plasma
Rattus norvegicus [4] = assay: Reduction of exudates volume in rat reverse passive arthus model at 30 mg/kg, sc relative to control; assay type: functional; design: scale not given: the % may be the effect or the level left; settings: route subcutaneous
Outline: (§1)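 Reverse passive Arthus inflammation model in rats; drug given s.c. at 30, 60 or 90 mg/kg; exudate volume expressed relative to saline-treated animals and tested for statistical significance.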

[5] = AUC (0-inf) in rat at 1 mg/kg, iv; assay type: ADME, organism-based; design: time infinity, dose 1 mg/kg, route intravenous; settings: plasma
Rattus norvegicus [6] = assay: Reduction of exudates volume in rat reverse passive arthus model at 60 mg/kg, sc relative to control; assay type: functional; design: scale not given: the % may be the effect or the level left; settings: route subcutaneous; outline: as §1
[7] = Clearance in rat at 10 mg/kg, sc; assay type: ADME, organism-based; design: dose 10 mg/kg, route subcutaneous; settings: in vivo
Rattus norvegicus [8] = assay: Reduction of exudates volume in rat carrageenan-induced pleurisy model at 90 mg/kg, sc relative to control; assay type: functional; design: scale not given: the % may be the effect or the level left; settings: route subcutaneous
[9] = Cmax in rat at 10 mg/kg, sc; assay type: ADME, organism-based; design: dose 10 mg/kg, route subcutaneous; settings: in vivo
[10] = Bioavailability in rat at 10 mg/kg, sc; assay type: ADME, organism-based; settings: in vivo
[11] = Half life in rat at 10 mg/kg, sc; assay type: ADME, organism-based; design: dose 10 mg/kg, route subcutaneous; settings: in vivo
[12] = AUC (0-t) in rat at 10 mg/kg, sc; assay type: ADME, organism-based; design: dose 10 mg/kg, route subcutaneous; settings: plasma
[13] = Half life in rat at 1 mg/kg, iv; assay type: ADME, organism-based; design: dose 1 mg/kg, route intravenous; settings: in vivo
Rattus norvegicus [14] = assay: Reduction of exudates volume in rat reverse passive arthus model at 90 mg/kg, sc relative to control; assay type: functional; design: scale not given: the % may be the effect or the level left; settings: route subcutaneous; outline: as §1
[15] = Tmax in rat at 10 mg/kg, sc; assay type: ADME, organism-based; design: dose 10 mg/kg, route subcutaneous; settings: in vivo
[16] = AUC (0-t) in rat at 1 mg/kg, iv; assay type: ADME, organism-based; design: dose 1 mg/kg, route intravenous; settings: plasma
Rattus norvegicus [17] = assay: Relevant drug concentration for 5-6 hrs in rat at 90 mg/kg, sc; assay type: ADME, organism-based; design: dose 90 mg/kg, route subcutaneous; settings: in vivo
Plasma = assay: Fraction unbound in rat plasma; assay type: ADME, cell-free
B2 bradykinin receptor = biological target: T2, B2 bradykinin receptor (Homo sapiens, UniProt P30411); assay: Displacement of [3H]bradykinin from human bradykinin B2 receptor expressed in CHO-K1 cells; assay type: cell-based
T2 sequence (P30411 whole entry): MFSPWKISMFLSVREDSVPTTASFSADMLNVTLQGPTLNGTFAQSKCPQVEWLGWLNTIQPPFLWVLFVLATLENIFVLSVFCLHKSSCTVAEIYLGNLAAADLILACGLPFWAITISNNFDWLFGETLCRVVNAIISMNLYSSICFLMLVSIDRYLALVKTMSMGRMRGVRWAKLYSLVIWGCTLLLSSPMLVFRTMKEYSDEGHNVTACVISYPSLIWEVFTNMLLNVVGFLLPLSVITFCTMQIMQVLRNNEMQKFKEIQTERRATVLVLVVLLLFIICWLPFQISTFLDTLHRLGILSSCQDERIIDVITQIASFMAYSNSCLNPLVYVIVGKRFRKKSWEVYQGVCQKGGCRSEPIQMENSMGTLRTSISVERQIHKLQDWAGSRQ

[18] = Mean residence time in rat at 1 mg/kg, iv; assay type: ADME, organism-based; design: dose 1 mg/kg, route intravenous; settings: in vivo
[19] = Volume of distribution in rat at 1 mg/kg, iv; assay type: ADME, organism-based; design: dose 1 mg/kg, route intravenous; settings: in vivo, read-out: Vss
Rattus norvegicus [20] = assay: Reduction of edema formation in rat reverse passive arthus model at 3 mg/kg, po; assay type: ADME, organism-based; design: dose 3 mg/kg, route oral; settings: in vivo

SMILES	IC50 (B1 bradykinin receptor [1]) [nM]	Ki (B1 bradykinin receptor [2]) [nM]	Ki (B2 bradykinin receptor) [nM]	other results
C[C@@H](NC(=O)C[C@@H](NS(=O)(=O)c1ccc2ccccc2c1)c1ccccc1)c1ccc(CN2CCCCC2)cc1	302	17		
O=C(C[C@@H](NS(=O)(=O)c1ccc2ccccc2c1)c1ccccc1)NC1CCc2cc(CCN3CCCCC3)ccc2C1 (stereo partly drawn)	325			
O=C(C[C@H](NS(=O)(=O)c1ccc2ccccc2c1)c1ccccc1)NCc1ccc(CN2CCCCC2)cc1	> 4000			
O=C(C[C@@H](NS(=O)(=O)c1ccc2ccccc2c1)c1ccccc1)N[C@@H]1CCOc2cc(CN3CCCCC3)ccc21			> 50000	AUC(0-inf) [3]: 2090 ng·h/mL; Activity (Rattus norvegicus [4]): 14%; AUC(0-inf) [5]: 201 ng·h/mL; Activity (Rattus norvegicus [6]): 10%; CL/F [7]: 79.6 mL/min/kg; Activity (Rattus norvegicus [8]): 22%; Cmax [9]: 825 ng/mL; bioavailability [10]: 106%; half-life [11]: 2.2 h; AUC(0-t) [12]: 1960 ng·h/mL; half-life [13]: 1.4 h; Activity (Rattus norvegicus [14]): 26%; Tmax [15]: 0.4 h; AUC(0-t) [16]: 194 ng·h/mL; concentration (Rattus norvegicus [17]): 125 nM; Fu (Plasma): 0.032; MRT [18]: 1.5 h; Vd [19]: 7.43 L/kg
O=C(C[C@@H](NS(=O)(=O)c1ccc2ccccc2c1)c1ccccc1)N[C@@H]1CCc2cc(CN3CCCCC3)ccc21	5.6	1.6	49200	
CN1c2cc(CN3CCCCC3)ccc2[C@@H](NC(=O)C[C@@H](NS(=O)(=O)c2ccc3ccccc3c2)c2ccccc2)CS1(=O)=O	10.7	1.3	35000	
O=C(C[C@@H](NS(=O)(=O)c1ccc2ccccc2c1)c1ccccc1)NCc1ccc(CN2CCCCC2)cc1	447	132		
O=C(C[C@@H](NS(=O)(=O)c1ccc2ccccc2c1)c1ccccc1)N[C@H]1CCc2cc(CN3CCCCC3)ccc21	183	241	13300	
O=C(C[C@@H](NS(=O)(=O)c1ccc2ccccc2c1)c1ccccc1)N[C@H]1CCOc2cc(CN3CCCCC3)ccc21			> 20000	
O=C(CC(NS(=O)(=O)c1ccc2ccccc2c1)c1ccccc1)NCc1ccc(CN2CCCCC2)cc1 (racemic)	359	382	56000	
O=C(C[C@@H](NS(=O)(=O)c1ccc2ccccc2c1)c1ccccc1)NCCc1ccc(CN2CCCCC2)cc1	540			
CN1c2cc(CN3CCCCC3)ccc2[C@H](NC(=O)C[C@@H](NS(=O)(=O)c2ccc3ccccc3c2)c2ccccc2)CS1(=O)=O	14	15.8	16000	
COc1ccc2c(c1)c(CC(=O)O)c(C)n2C(=O)c1ccc(Cl)cc1 [INDOMETHACIN]				Activity (Rattus norvegicus [20]): Not Active

— ChEMBL document CHEMBL1141368, “Identification of a nonpeptidic and conformationally restricted bradykinin B1 receptor antagonist with anti-inflammatory activity” (J Med Chem, 2007)
